Data taken from PMC3070847 (Bioorganic & medicinal chemistry letters, 2011).
pIC50: −log10 of the molar value.

Biological target: HIV-1 IN (Human immunodeficiency virus type 1 group M subtype B, UniProt P04585)
Experiment: Biochemical gel assay of HIV-1 IN
Details: IN IC50 3'-P, 3' processing function
Method in brief: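 Recombinant HIV-1 integrase was used as the enzyme in the biochemical evaluation.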

Row | Structure (SMILES) | pIC50
1 | CCc1c(C(=O)c2ccccc2)n(COCc2ccccc2)c(=O)n(O)c1=O [Compound 17] | < 3.95
2 | CCc1c(C(=O)c2ccccc2)n(COCc2ccc(F)cc2)c(=O)n(O)c1=O [Compound 18] | < 3.95
3 | CCc1c(C(=O)c2cc(C)cc(C)c2)n(COCc2ccc(F)cc2)c(=O)n(O)c1=O [Compound 19] | < 3.95
4 | CCc1c(C(=O)c2cc(C)cc(C)c2)n(COCc2ccccc2)c(=O)n(O)c1=O [Compound 20] | < 3.95
5 | CCc1c(C(=O)c2ccccc2)n(COCCc2ccc(F)cc2)c(=O)n(O)c1=O [Compound 21] | < 3.95
6 | CCc1c(C(=O)c2cc(C)cc(C)c2)n(COCCc2ccc(F)cc2)c(=O)n(O)c1=O [Compound 22] | < 3.95
7 | CCOCn1c(C(=O)c2ccccc2)c(CC)c(=O)n(O)c1=O [Compound 23] | < 3.95
8 | CCOCn1c(C(=O)c2cc(C)cc(C)c2)c(CC)c(=O)n(O)c1=O [Compound 24] | < 3.95
